Data published in ChEMBL document CHEMBL3616442, “Unconventional Knoevenagel-type indoles: Synthesis and cell-based studies for the identification of pro-apoptotic agents” (Eur J Med Chem, 2015).

Columns and labels:
Type in all cases: functional
[1] = Growth inhibition of human SF539 cells after 48 hrs by sulforhodamine B assay; conditions: SF-539, 48 h
T47D = assay: Growth inhibition of human T47D cells after 48 hrs by sulforhodamine B assay
HL-60(TB) = assay: Growth inhibition of human HL-60(TB) cells after 48 hrs by sulforhodamine B assay; conditions: HL-60, 48 h
Outline: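 NCI 60-cell-line screen, HL-60(TB) included. Compound given at five 10-fold dilutions from 10^-4 to 10^-8 M. Cells exposed for the last 48 h of a 72 h incubation. Growth or viability estimated by sulforhodamine B protein assay. GI50 is the concentration giving 50% growth inhibition. Values outside the tested range are reported as greater or less than the highest or lowest concentration.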

IGROV-1 = assay: Growth inhibition of human IGROV1 cells after 48 hrs by sulforhodamine B assay; conditions: IGROV-1, 48 h
Outline: (§1)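 NCI 60-cell-line screen. Compounds tested at five 10-fold dilutions from 10^-4 to 10^-8 M. Cells exposed for the last 48 h of a 72 h incubation, growth estimated by sulforhodamine B protein assay. GI50 is the concentration giving 50% growth inhibition. Values beyond the tested range are expressed as greater or lesser than the extreme concentration.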

MDA-MB-231 = assay: Growth inhibition of human MDA-MB-231 cells after 48 hrs by sulforhodamine B assay; conditions: MDA-MB-231, 48 h; outline: as §1
[2] = Growth inhibition of human COLO205 cells after 48 hrs by sulforhodamine B assay; conditions: COLO 205, 48 h; outline: as §1
[3] = Growth inhibition of human BT549 cells after 48 hrs by sulforhodamine B assay; conditions: BT-549, 48 h; outline: as §1
UACC-257 = assay: Growth inhibition of human UACC257 cells after 48 hrs by sulforhodamine B assay; conditions: UACC-257, 48 h
UACC-62 = assay: Growth inhibition of human UACC62 cells after 48 hrs by sulforhodamine B assay; conditions: UACC-62, 48 h
A549 = assay: Growth inhibition of human A549 cells after 48 hrs by sulforhodamine B assay; conditions: A549, 48 h; outline: as §1
ACHN = assay: Growth inhibition of human ACHN cells after 48 hrs by sulforhodamine B assay; outline: as §1
CAKI-1 = assay: Growth inhibition of human CAKI-1 cells after 48 hrs by sulforhodamine B assay; conditions: CAKI-1, 48 h; outline: as §1
Malme-3M = assay: Growth inhibition of human MALME-3M cells after 48 hrs by sulforhodamine B assay; outline: as §1
MDA-MB-435 = assay: Growth inhibition of human MDA-MB-435 cells after 48 hrs by sulforhodamine B assay; conditions: MDA-MB-435, 48 h; outline: as §1
NCI-H460 = assay: Growth inhibition of human NCI-H460 cells after 48 hrs by sulforhodamine B assay; conditions: NCI-H460, 48 h; outline: as §1
[4] = Growth inhibition of human NCI-ADR-RES cells after 48 hrs by sulforhodamine B assay; outline: as §1
SF-268 = assay: Growth inhibition of human SF268 cells after 48 hrs by sulforhodamine B assay; conditions: SF-268, 48 h
[5] = Growth inhibition of human SF295 cells after 48 hrs by sulforhodamine B assay; conditions: SF-295, 48 h
K562 = assay: Growth inhibition of human K562 cells after 48 hrs by sulforhodamine B assay; conditions: K562, 48 h; outline: as §1
786-0 = assay: Growth inhibition of human 786-0 cells after 48 hrs by sulforhodamine B assay; conditions: 786-0, 48 h; outline: as §1
SK-MEL-5 = assay: Growth inhibition of human SK-MEL-5 cells after 48 hrs by sulforhodamine B assay; conditions: SK-MEL-5, 48 h
HOP-62 = assay: Growth inhibition of human HOP62 cells after 48 hrs by sulforhodamine B assay; conditions: HOP-62, 48 h; outline: as §1
OVCAR-3 = assay: Growth inhibition of human OVCAR3 cells after 48 hrs by sulforhodamine B assay; conditions: OVCAR-3, 48 h; outline: as §1
TK-10 = assay: Growth inhibition of human TK10 cells after 48 hrs by sulforhodamine B assay; conditions: TK-10, 48 h
A498 = assay: Growth inhibition of human A498 cells after 48 hrs by sulforhodamine B assay; conditions: A498, 48 h; outline: as §1
HCT-15 = assay: Growth inhibition of human HCT15 cells after 48 hrs by sulforhodamine B assay; conditions: HCT-15, 48 h; outline: as §1
U-251 = assay: Growth inhibition of human U251 cells after 48 hrs by sulforhodamine B assay; conditions: U-251, 48 h
UO-31 = assay: Growth inhibition of human UO31 cells after 48 hrs by sulforhodamine B assay; conditions: UO-31, 48 h
[6] = Growth inhibition of human MOLT4 cells after 48 hrs by sulforhodamine B assay; conditions: MOLT-4, 48 h; outline: as §1
SR = assay: Growth inhibition of human SR cells after 48 hrs by sulforhodamine B assay
OVCAR-8 = assay: Growth inhibition of human OVCAR8 cells after 48 hrs by sulforhodamine B assay; conditions: OVCAR-8, 48 h
NCI-H522 = assay: Growth inhibition of human NCI-H522 cells after 48 hrs by sulforhodamine B assay; conditions: NCI-H522, 48 h; outline: as §1
NCI-H23 = assay: Growth inhibition of human NCI-H23 cells after 48 hrs by sulforhodamine B assay; conditions: NCI-H23, 48 h; outline: as §1
MDA-MB-468 = assay: Growth inhibition of human MDA-MB-468 cells after 48 hrs by sulforhodamine B assay; conditions: MDA-MB-468, 48 h; outline: as §1
NCI-H322M = assay: Growth inhibition of human NCI-H322M cells after 48 hrs by sulforhodamine B assay; outline: as §1
OVCAR-5 = assay: Growth inhibition of human OVCAR5 cells after 48 hrs by sulforhodamine B assay; conditions: OVCAR-5, 48 h
M14 = assay: Growth inhibition of human M14 cells after 48 hrs by sulforhodamine B assay; conditions: M14, 48 h; outline: as §1
HT-29 = assay: Growth inhibition of human HT-29 cells after 48 hrs by sulforhodamine B assay; conditions: HT-29, 48 h; outline: as §1
SNB-19 = assay: Growth inhibition of human SNB19 cells after 48 hrs by sulforhodamine B assay; conditions: SNB-19, 48 h
SN12C = assay: Growth inhibition of human SN12C cells after 48 hrs by sulforhodamine B assay
[7] = Growth inhibition of human EKVX cells after 48 hrs by sulforhodamine B assay; outline: as §1
SW-620 = assay: Growth inhibition of human SW620 cells after 48 hrs by sulforhodamine B assay; conditions: SW-620, 48 h
CCRF-CEM = assay: Growth inhibition of human CCRF-CEM cells after 48 hrs by sulforhodamine B assay; outline: as §1
NCI-H226 = assay: Growth inhibition of human NCI-H226 cells after 48 hrs by sulforhodamine B assay; conditions: NCI-H226, 48 h; outline: as §1
PC-3 = assay: Growth inhibition of human PC3 cells after 48 hrs by sulforhodamine B assay; conditions: PC-3, 48 h
[8] = Growth inhibition of human HCC2998 cells after 48 hrs by sulforhodamine B assay; conditions: HCC 2998, 48 h; outline: as §1

Work on COc1ccc(-c2[nH]c3ccccc3c2/C=C(\C#N)S(=O)(=O)c2ccccc2)cc1 yielded a GI50 [1] of 299 nM, a GI50 (T47D) of 533 nM and a GI50 (HL-60(TB)) of 294 nM. The GI50 (IGROV-1) was 19300 nM, the GI50 (MDA-MB-231) was 649 nM and the GI50 [2] was 254 nM. It also gave a GI50 [3] of 1600 nM, a GI50 (UACC-257) of 10700 nM and a GI50 (UACC-62) of 597 nM. It also gave a GI50 (A549) of 803 nM, a GI50 (ACHN) of 1900 nM and a GI50 (CAKI-1) of 997 nM. It also gave a GI50 (Malme-3M) of 1200 nM, a GI50 (MDA-MB-435) of 203 nM and a GI50 (NCI-H460) of 404 nM. The GI50 [4] was 428 nM, the GI50 (SF-268) was 1100 nM and the GI50 [5] was 500 nM. For the same compound, the GI50 (K562) was 535 nM, the GI50 (786-0) was 1200 nM and the GI50 (SK-MEL-5) was 344 nM. It also gave a GI50 (HOP-62) of 1000 nM, a GI50 (OVCAR-3) of 244 nM and a GI50 (TK-10) of 4800 nM. For the same compound, the GI50 (A498) was 1100 nM, the GI50 (HCT-15) was 554 nM and the GI50 (U-251) was 473 nM. It also gave a GI50 (UO-31) of 4700 nM, a GI50 [6] of 871 nM and a GI50 (SR) of 350 nM. The GI50 (OVCAR-8) was 1300 nM, the GI50 (NCI-H522) was 3000 nM and the GI50 (NCI-H23) was 932 nM. The GI50 (MDA-MB-468) was under 10 nM, the GI50 (NCI-H322M) was 1500 nM and the GI50 (OVCAR-5) was 1900 nM. For the same compound, the GI50 (M14) was 383 nM, the GI50 (HT-29) was 314 nM and the GI50 (SNB-19) was 863 nM. It also gave a GI50 (SN12C) of 1500 nM, a GI50 [7] of 1300 nM and a GI50 (SW-620) of 506 nM. It also gave a GI50 (CCRF-CEM) of 1300 nM, a GI50 (NCI-H226) of 2800 nM and a GI50 (PC-3) of 557 nM. It also gave a GI50 [8] of 1200 nM.
